The target of series [1] is T1, C-C chemokine receptor type 4 (Homo sapiens, UniProt P51679).
T1 sequence (P51679 whole entry): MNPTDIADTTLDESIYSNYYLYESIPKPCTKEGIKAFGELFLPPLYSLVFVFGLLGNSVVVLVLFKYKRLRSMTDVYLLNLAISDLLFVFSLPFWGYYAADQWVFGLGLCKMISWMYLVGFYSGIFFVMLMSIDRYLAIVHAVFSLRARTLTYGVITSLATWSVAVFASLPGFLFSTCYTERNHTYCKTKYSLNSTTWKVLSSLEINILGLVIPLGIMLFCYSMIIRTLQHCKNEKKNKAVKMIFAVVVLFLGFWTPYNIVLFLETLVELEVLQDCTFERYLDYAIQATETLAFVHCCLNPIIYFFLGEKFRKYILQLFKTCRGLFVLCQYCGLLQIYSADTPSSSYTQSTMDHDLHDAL
Kind of series: Antagonist activity at human CCR4 expressed in rat chem-5 cells assessed as inhibition of CCL22-induced calcium flux measured at 2.5 secs time interval for 45 secs by fluorescence assay. It is filed as functional, cell-based. In a few lines:
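Calcium flux functional readout of CCR4 antagonism, run without serum; IC50 reported.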
A general note: Calcium assays in cells follow changes in intracellular calcium, usually with a dye or a luminescent sensor.

Series [2] in a line: Stability in human hepatocytes assessed as compound remaining incubated for 60 mins under shaking condition by LC-MS/MS analysis. It is filed as ADME, cell-based, Hepatocyte. To be noted: read-out: Stability. The method, boiled down:
(§1)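 Human and rat hepatocytes exposed to compound; percent parent remaining reported.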

The nature of series [3]: Stability in rat hepatocytes assessed as compound remaining incubated for 60 mins under shaking condition by LC-MS/MS analysis. To be noted: read-out: Stability. Format: ADME, cell-based, Hepatocyte. In a few lines:
as §1

Series [4] can be described thus: Terminal half-life in dog at 0.5 mg/kg, iv. It is filed as ADME, organism-based, Canis lupus familiaris. To be noted: in vivo, read-out: beta t1/2 (converted). In a few lines:
(§2)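 Cross-species PK (dog, cynomolgus monkey): 0.5 mg/kg IV or 2 mg/kg PO; three animals per group.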

Series [5] addresses T2, Cytochrome P450 1A2 (Homo sapiens, UniProt P05177).
T2 sequence (P05177 whole entry): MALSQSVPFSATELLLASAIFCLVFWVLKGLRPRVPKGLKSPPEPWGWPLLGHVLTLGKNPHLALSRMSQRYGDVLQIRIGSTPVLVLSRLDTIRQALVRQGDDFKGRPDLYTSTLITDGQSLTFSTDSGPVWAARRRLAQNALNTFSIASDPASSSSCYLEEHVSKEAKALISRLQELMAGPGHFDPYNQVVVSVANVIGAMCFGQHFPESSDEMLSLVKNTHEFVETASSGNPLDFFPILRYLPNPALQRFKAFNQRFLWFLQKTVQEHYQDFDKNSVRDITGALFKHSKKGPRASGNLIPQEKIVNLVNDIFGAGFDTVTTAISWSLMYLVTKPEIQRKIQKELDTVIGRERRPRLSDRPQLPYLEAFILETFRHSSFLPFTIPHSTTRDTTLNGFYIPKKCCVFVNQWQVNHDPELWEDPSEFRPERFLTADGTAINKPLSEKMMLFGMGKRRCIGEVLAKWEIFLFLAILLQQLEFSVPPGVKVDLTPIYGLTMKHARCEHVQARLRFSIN
Kind of series: Inhibition of CYP1A2 (unknown origin). It is filed as ADME. In a few lines: (§3)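 CYP inhibition tested against 1A2, 2C9, 2C19, 2D6 and 3A4; IC50 in μM.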

Series [6] relates to Mus musculus. Kind of series: Inhibition of anti-CD3/CD28-stimulated B6-Foxp3 GFP positive mouse T-reg cell migration into tumor of mouse Pan02 cells implanted in C57BL/6 mouse assessed as decrease in number of GFP positive T-reg cells in tumor at 30 mg/kg, po qd treated 24 hrs prior to T-reg cell addition followed by compound dosing for subsequent 4 days and measured on day 6 by flow cytometry relative to control. It is filed as functional. As to conditions: C57BL/6, Pan02, po. The method, boiled down: (§4)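 Pan02 pancreatic tumor-bearing mice dosed QD for 6 days at 10 or 30 mg/kg. GFP+ induced Treg, made from naive CD4+ T cells of Foxp3-GFP transgenic mice, injected 24 h after first dose. GFP+ Treg counted in tumor and spleen versus vehicle group; plasma level taken 24 h after last dose; one-way ANOVA.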
In general terms: A flow cytometer gives signals particle by particle.

Series [7] is described as follows: Terminal half-life in rat at 0.5 mg/kg, iv. Format: ADME, organism-based. As to conditions: in vivo, read-out: beta t1/2 (converted).
Series [8] concerns the target Cytochrome P450 3A4 (Homo sapiens, UniProt P08684). Kind of series: Inhibition of CYP3A4 (unknown origin). It is filed as ADME. The method, boiled down: as §3
Series [9] can be described thus: Half-life in mouse. Format: ADME, organism-based. To be noted: in vivo.
The nature of series [10]: Terminal half-life in cynomolgus monkey at 0.5 mg/kg, iv. Format: ADME, organism-based, Macaca fascicularis. To be noted: in vivo, read-out: beta t1/2 (converted). In a few lines:
as §2

Series [11] can be described thus: Oral bioavailability in dog at 2 mg/kg, po. As to conditions: in vivo. Format: ADME, organism-based, Canis lupus familiaris. In a few lines: as §2
Series [12] in a line: Hepatic clearance in cynomolgus monkey at 0.5 mg/kg, iv or 2 mg/kg, po. It is filed as ADME, organism-based, Macaca fascicularis. To be noted: in vivo. In a few lines:
as §2

Series [13] in a line: Oral bioavailability in rat at 2 mg/kg, po. It is filed as ADME, organism-based. To be noted: in vivo.
Series [14] deals with Cytochrome P450 2D6 (Homo sapiens, UniProt P10635). Kind of series: Inhibition of CYP2D6 (unknown origin). Format: ADME. In a few lines: as §3
The nature of series [15]: Clearance in mouse. It is filed as ADME, organism-based. As to conditions: in vivo.
Series [16] can be described thus: Terminal half-life in rat at 0.5 mg/kg, iv or 2 mg/kg, po. It is filed as ADME, organism-based. As to conditions: in vivo, read-out: beta t1/2 (converted).
Series [17] is described as follows: Bioavailability in mouse. As to conditions: in vivo. It is filed as ADME, organism-based.
The test system of series [18] is Mus musculus. Kind of series: Inhibition of anti-CD3/CD28-stimulated B6-Foxp3 GFP positive mouse T-reg cell migration into tumor of mouse Pan02 cells implanted in po dosed C57BL/6 mouse assessed as decrease in number of GFP positive T-reg cells in tumor treated 24 hrs prior to T-reg cell addition followed by daily compound dosing for subsequent 4 days and measured on day 6 by flow cytometry. Format: functional, organism-based. In a few lines: as §4

Series [19] is described as follows: Hepatic clearance in rat at 0.5 mg/kg, iv or 2 mg/kg, po. Format: ADME, organism-based. As to conditions: in vivo.
A short description of series [20]: Oral bioavailability in cynomolgus monkey at 2 mg/kg, po. Format: ADME, organism-based, Macaca fascicularis. As to conditions: in vivo. In a few lines:
as §2

For series [21], the target named is Cytochrome P450 2C19 (Homo sapiens, UniProt P33261). Kind of series: Inhibition of CYP2C19 (unknown origin). Format: ADME. In a few lines: as §3
Series [22] is described as follows: AUC(0 to infinity) in rat at 2 mg/kg, po. It is filed as ADME, organism-based. On the set-up: dose 2 mg/kg, route oral, time infinity. To be noted: in vivo.
Series [23] in a line: Volume of distribution at steady state in rat at 0.5 mg/kg, iv or 2 mg/kg, po. Format: ADME, organism-based. To be noted: in vivo, read-out: Vdss.
Series [24] concerns the target Cytochrome P450 2C9 (Homo sapiens, UniProt P11712). Put plainly: Inhibition of CYP2C9 (unknown origin). It is filed as ADME. In a few lines:
as §3

The nature of series [25]: Hepatic clearance in dog at 0.5 mg/kg, iv or 2 mg/kg, po. It is filed as ADME, organism-based, Canis lupus familiaris. To be noted: in vivo. The method, boiled down:
as §2

Series [26] is described as follows: Volume of distribution at steady state in mouse. Format: ADME, organism-based. As to conditions: in vivo, read-out: Vdss.
Series [27] is described as follows: AUCinfinity in rat at 0.5 mg/kg, iv. Format: ADME, organism-based. On the set-up: dose 0.5 mg/kg, route intravenous, time infinity. To be noted: in vivo.
The nature of series [28]: Hepatic clearance in rat at 0.5 mg/kg, iv. Format: ADME, organism-based. As to conditions: in vivo.

Some results are limits rather than exact numbers.

Chain of Cytochrome P450 3A4 (P08684 whole entry): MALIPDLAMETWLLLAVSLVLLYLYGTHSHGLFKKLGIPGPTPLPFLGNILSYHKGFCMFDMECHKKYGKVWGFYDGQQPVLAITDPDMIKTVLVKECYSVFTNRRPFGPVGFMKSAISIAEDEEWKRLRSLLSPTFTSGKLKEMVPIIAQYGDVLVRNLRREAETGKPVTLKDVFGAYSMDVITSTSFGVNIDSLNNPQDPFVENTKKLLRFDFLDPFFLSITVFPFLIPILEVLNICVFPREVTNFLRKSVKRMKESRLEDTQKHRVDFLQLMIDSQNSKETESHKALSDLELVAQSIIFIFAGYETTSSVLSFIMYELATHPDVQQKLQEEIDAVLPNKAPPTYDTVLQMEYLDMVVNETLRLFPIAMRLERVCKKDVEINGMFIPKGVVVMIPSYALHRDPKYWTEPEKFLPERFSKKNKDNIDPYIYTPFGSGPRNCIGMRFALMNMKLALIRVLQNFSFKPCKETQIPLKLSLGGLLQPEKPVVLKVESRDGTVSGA
Chain of Cytochrome P450 2C19 (P33261 whole entry): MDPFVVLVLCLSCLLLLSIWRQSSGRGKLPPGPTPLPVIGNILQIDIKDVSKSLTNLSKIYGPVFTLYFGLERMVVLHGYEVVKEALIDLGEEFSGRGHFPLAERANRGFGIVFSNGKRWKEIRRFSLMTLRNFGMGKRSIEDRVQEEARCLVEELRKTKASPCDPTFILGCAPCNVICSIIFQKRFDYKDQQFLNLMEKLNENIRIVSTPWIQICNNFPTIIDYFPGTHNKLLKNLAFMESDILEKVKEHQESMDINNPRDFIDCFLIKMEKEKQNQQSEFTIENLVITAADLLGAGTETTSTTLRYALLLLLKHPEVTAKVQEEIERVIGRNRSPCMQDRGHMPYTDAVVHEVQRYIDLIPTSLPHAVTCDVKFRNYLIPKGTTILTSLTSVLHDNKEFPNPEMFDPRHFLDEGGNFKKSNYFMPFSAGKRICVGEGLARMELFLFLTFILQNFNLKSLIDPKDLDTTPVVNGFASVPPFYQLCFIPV
Chain of Cytochrome P450 2C9 (P11712 whole entry): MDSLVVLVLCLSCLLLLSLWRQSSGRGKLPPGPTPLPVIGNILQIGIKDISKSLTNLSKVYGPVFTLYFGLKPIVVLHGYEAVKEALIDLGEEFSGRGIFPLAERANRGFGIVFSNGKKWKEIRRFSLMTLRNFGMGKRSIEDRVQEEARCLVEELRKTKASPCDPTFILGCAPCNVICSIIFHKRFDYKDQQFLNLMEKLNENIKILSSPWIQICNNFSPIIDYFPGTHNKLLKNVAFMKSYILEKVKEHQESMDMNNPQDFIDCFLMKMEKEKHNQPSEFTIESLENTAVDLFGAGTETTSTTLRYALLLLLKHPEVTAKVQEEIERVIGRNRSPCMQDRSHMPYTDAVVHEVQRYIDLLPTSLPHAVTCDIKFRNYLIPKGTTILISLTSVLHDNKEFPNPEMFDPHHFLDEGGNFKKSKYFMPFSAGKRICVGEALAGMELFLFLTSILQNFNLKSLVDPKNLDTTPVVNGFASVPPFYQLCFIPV
Chain of Cytochrome P450 2D6 (P10635 whole entry): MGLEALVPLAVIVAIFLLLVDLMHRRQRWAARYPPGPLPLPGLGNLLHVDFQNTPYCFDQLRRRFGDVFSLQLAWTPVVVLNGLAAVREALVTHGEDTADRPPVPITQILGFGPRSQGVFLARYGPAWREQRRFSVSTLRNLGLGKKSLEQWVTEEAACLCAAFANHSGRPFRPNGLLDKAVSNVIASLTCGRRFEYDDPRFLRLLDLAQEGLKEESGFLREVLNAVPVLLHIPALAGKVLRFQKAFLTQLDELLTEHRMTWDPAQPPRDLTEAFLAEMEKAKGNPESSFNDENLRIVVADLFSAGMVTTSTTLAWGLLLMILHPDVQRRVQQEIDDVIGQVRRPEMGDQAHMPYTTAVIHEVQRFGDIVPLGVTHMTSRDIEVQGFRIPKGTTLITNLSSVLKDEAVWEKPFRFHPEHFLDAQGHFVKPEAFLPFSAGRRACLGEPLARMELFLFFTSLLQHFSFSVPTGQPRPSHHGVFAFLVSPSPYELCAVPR

With `Cc1nn([C@H](C)c2ccc(Cl)cc2Cl)c2nc(N3CC[C@@H](N4CCCCC4)[C@@H](C)C3)cnc12`, the IC50 – broadly, the concentration at which inhibition is half-maximal – in series [1] stood at 0.803 µM.
On the same count and under the same terms, the result for `C[C@@H]1CC(c2cnc3c(C#N)nn([C@H](C)c4ccc(Cl)cc4Cl)c3n2)=CC[C@@H]1N1CCC[C@H]1C(F)(F)F` reads greater than 5 µM.
For `Cc1nn([C@H](C)c2ccc(Cl)cc2Cl)c2nc(C3=CC[C@H](N4CCC[C@H]4CO)[C@H](C)C3)cnc12`, the remaining at 1 h in series [2] came to 99%; in series [3], 35%. In [1], the IC50 is 0.036 µM.
On to `C[C@@H]1CC(c2cnc3c(C#N)nn([C@H](C)c4ccc(Cl)cc4Cl)c3n2)=CC[C@@H]1N1CCC[C@H]1CO`, for which the half-life in [4] was 16.4 h; in series [7], 2.2 h; in series [9], 7.6 h; in [10], 9.9 h; in series [16] it was 4.1 h. In addition, the IC50 was greater than 10 µM in series [5]; greater than 10 µM in [8]; greater than 10 µM in series [14]; greater than 10 µM in series [21]; 0.04 µM in [1]; greater than 10 µM in series [24]. The remaining at 1 h came to 81% in series [2] and 32% in series [3]. The inhibition in vivo (in general, the percentage by which the read-out fell short of the control) at 30 mg/kg in series [6] was found to be 100%. The bioavailability – broadly, the share of a dose that reaches the circulation, judged against a reference dose that is usually intravenous – in [11] was 75%; in series [13], 28%; in [17] it was 26%; in [20], 30%. The CLH is 0.678 L/h/kg in series [12], 4.48 L/h/kg in series [19] and 0.642 L/h/kg in series [25]. Moreover, the clearance (as a rule, the rate of elimination divided by the concentration) in series [15] was determined as 0.72 L/h/kg. Further, the inhibition entry in series [18] was “Dose-dependent effect”. Also, the AUC(0-inf) – broadly, the area under the concentration-time curve extrapolated to infinity – in series [22] is 0.125 µg·h/mL. Also, the Vd in [23] is 9.8 L/kg; in series [26] it was 5.7 L/kg.
`Cc1nn([C@H](C)c2ccc(Cl)cc2Cl)c2nc(N3CC[C@H](N4CCC[C@H]4CCS(N)(=O)=O)[C@H](C)C3)cnc12`: in series [1], the IC50 was 0.032 µM.
As to `C[C@@H]1CC(c2cnc3c(C#N)nn([C@H](C)c4ccc(Cl)cc4Cl)c3n2)=CC[C@@H]1N1CCC[C@H]1C(N)=O`, the remaining at 1 h in series [2] was determined as 97%; in [3], 71%. The IC50 in series [1] was 0.054 µM.
Consider `Cc1nn([C@H](C)c2ccc(Cl)cc2Cl)c2nc(N3CC[C@H](N4CCCCC4)[C@H](C)C3)cnc12`, for which the half-maximal inhibitory concentration (IC50) in series [1] was 0.042 µM.
`C[C@@H]1CC(c2cnc3c(C#N)nn([C@H](C)c4ccc(Cl)cc4Cl)c3n2)=CC[C@@H]1N1CCC[C@H]1CN`: the remaining at 1 h in [2] and in [3] was 100% in each case. In addition, the IC50 in [1] stood at 0.229 µM.
In the case of `Cc1nn([C@H](C)c2ccc(Cl)cc2Cl)c2nc(N3CC[C@H](N4CCCC4)[C@H](C)C3)cnc12`, the half-maximal inhibitory concentration (IC50) in series [1] is 0.069 µM.
`C[C@@H]1CN(c2cnc3c(C#N)nn([C@H](C)c4ccc(Cl)cc4Cl)c3n2)CC[C@@H]1N1CCC[C@H]1CO`: the IC50 was greater than 10 µM in series [5]; greater than 10 µM in series [8]; greater than 10 µM in series [14]; greater than 10 µM in series [21]; 0.027 µM in series [1]; greater than 10 µM in series [24]. The figures for the remaining at 1 h in [2] and in [3] were 74% and 19%, respectively. In [13], this compound returned a bioavailability of 7%. For the same compound, the half-life in series [16] is 2.1 h. The same compound came in with a CLH in series [19] of 6.876 L/h/kg. For the same compound, the AUC(0-inf) in series [22] is 0.0232 µg·h/mL. In addition, the Vd in series [23] is 13.4 L/kg.
For the compound `CC(c1ccc(Cl)cc1Cl)n1ncc2ncc(N3CCC(N4CCCCC4)CC3)nc21` (centres undefined), the IC50 in [1] was determined as 2.58 µM.
In series [27], `CC1CN(c2cnc3cnn(C(C)c4ccc(Cl)cc4Cl)c3n2)CCC1N1CCCCC1` (centres undefined) showed an AUC(0-inf) of 0.068 µg·h/mL. Also, the CLH in [28] worked out at 7.302 L/h/kg. Besides, the IC50 in [1] stood at 0.238 µM.
Turning to `Cc1nn([C@H](C)c2ccc(Cl)cc2Cl)c2nc(N3CC[C@H](N4CCC[C@H]4CCS(C)(=O)=O)[C@H](C)C3)cnc12`, the IC50 in series [1] stood at 0.104 µM.
For `Cc1nn([C@H](C)c2ccc(Cl)cc2Cl)c2nc(N3CC[C@H](N4CCC[C@H]4C(N)=O)[C@H](C)C3)cnc12`, in [1], the concentration for half-maximal inhibition (IC50) amounted to 0.17 µM.
